Experimental data from different studies.
Lines come from different studies, so protocols differ.
Target: Muscarinic acetylcholine receptor M1 (CHRM1, Homo sapiens, UniProt P11229)
Concentration: 10 µM
Sequence (P11229 1-460, as in one of the studies): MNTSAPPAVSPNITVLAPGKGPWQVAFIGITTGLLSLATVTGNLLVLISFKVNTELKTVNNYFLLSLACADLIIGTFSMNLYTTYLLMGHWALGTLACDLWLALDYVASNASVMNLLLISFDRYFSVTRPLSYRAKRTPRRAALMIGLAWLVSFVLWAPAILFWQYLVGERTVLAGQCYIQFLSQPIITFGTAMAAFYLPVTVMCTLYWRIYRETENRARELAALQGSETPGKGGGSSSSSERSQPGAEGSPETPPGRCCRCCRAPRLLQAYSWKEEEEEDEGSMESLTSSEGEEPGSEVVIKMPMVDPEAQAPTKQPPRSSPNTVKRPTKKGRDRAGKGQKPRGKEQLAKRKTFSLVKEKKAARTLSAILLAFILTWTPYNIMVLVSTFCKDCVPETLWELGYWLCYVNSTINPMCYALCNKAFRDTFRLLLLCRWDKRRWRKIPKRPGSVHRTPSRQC

SMILES	read-out	technique	inhibition [%]
C[C@H](C(=O)N[C@H]1COc2ccccc2[C@@H]1S(C)(=O)=O)c1ccc(F)cc1	cell-free assay		-7
CS(=O)(=O)c1cc(C2(NC(=O)c3cncc4c3cnn4-c3ccc(F)cc3)CC2)ccn1	cell-free assay		-14.8
Clc1ccc2c(C3CCN(CCc4c[nH]c5ccccc45)CC3)c[nH]c2c1	ligand displacement	radioligand	31
COCc1c(-c2cc3cc(C)cc(OC)c3s2)c2c(N)ncnn2c1CN1CCNC(=O)C1	ligand displacement	radioligand	6
CC(C)N1CCC[C@H]1CNC(=O)c1cn(C2CCCC2)c(=O)c2c1c1ccccc1n2C	ligand displacement	radioligand	-1
c1ccc(C(NCCNC(c2ccccc2)c2ccccc2)c2ccccc2)cc1	cell-free assay		21
COc1ccc2cc(OCC3(C(=O)O)CN(C(=O)c4ccc(F)cc4)C3)ccc2c1	ligand displacement		-0.03
CCN(CC)CCCC[C@H](NC(=O)[C@H](CC(C)C)NC(=O)[C@H](C)NC(=O)[C@H](Cc1ccccc1)NC(=O)c1ccc(C(C)(C)C)cc1)C(=O)N[C@@H](CO)C(=O)OC	ligand displacement	radioligand	1
CN1CC[C@]2(C)c3cc(OC(=O)Nc4ccccc4)ccc3N(C)[C@H]12	ligand displacement	radioligand	0
